# Bioassay records (PubChem)
# Cav32 inh – Cav3.2 calcium influx blockers – cell-based, Fluo-4 calcium fluorescence, FDSS, MLSMR library, primary screen; Voltage-dependent T-type calcium channel subunit alpha-1H (Homo sapiens), O95180; Cav3.2-expressing cells; active compounds read low; B-score at 10 µM; hit rate 4% among 100,000; AID 449739, 2010;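 active = single-dose well whose peak fluorescence ratio is a statistical outlier from its plate by either plate-standardised score or position-corrected B-score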
# PostGolgi yeast – phenotypic screen on post-Golgi transport, primary screen; post-Golgi transport phenotypic cell assay; inhibition, % at 10 µM; hit rate 0.9% among 98,000;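 note: yeast cells grown in 1536-well plates; yeast grown about 18 h at 30C before absorbance read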
# PostGolgi ctrl – growth inhibition of yeast control strain, primary screen, counter-screen for post-Golgi transport modulator project; hit rate 5% among 98,000; inhibition, % at 10 µM; AID 738, 2007; efflux-deficient yeast background strain, growth absorbance A615, 16 h
# PTK2B oligo ant – antagonists of Pyk2 self-association, primary screen, Q293 cells, FERM NanoBiT luminescence, HTS | Protein-tyrosine kinase 2-beta (Homo sapiens), Q14289 | active compounds read low | z-score (the deposit names both 25 µM and 10 µM) | hit rate 0.83% among 99,000 | AID 1347419, 2020;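 active = Z-score of -3 or lower, scaled per plate to the spread of control and sample wells; inactive = z-score above -3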;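 note: negative z-score means lost luminescence so less FERM oligomerization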
# tolC growth inh – growth inhibitors of E. coli tolC mutant, primary screen, strain BW25113 ΔtolC::kan, 384-well. hit rate 2.2% among 65,000. growth inhibition, % at 10 µM (by protocol). OD615;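 active = growth inhibition at or above a cutoff equal to the mean over every tested compound plus 3 SD, cut at about 60% in these data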;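 note: growth measured after 20 h incubation at 37 °C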
#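 Test system: tolC-deleted E. coli BW25113 | Medium: LB with kanamycin 50 µg/mL | Compound dosing: Single concentration, 10 µM final per compound | Schedule: 37 °C, 20 h exposure | Measured by: OD at 615 nm | Evaluation: Percent growth inhibition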
# Ecoli WT expand – growth inhibitors of wild-type E. coli, primary screen, strain BW25113, expanded library, OD600; hit rate 0.15% among 98,000; OD600 absorbance; growth inhibition, % at 100 µM;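 active = growth inhibition above about 50% at one test dose, limit read from the data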;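 note: growth measured after 20 h incubation at 37 °C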
# * = called active by the depositor; x = no result given. Shown are actives, neighbours in structure and some others; about 8.7% of the full set was active somewhere. Cut-off read from the data, not from the text of the source, unless noted: active = inhibition above about 30%; inactive = the rest.
SMILES,Cav32 inh,PostGolgi yeast,PostGolgi ctrl,PTK2B oligo ant,tolC growth inh,Ecoli WT expand
CC1CCc2cc(F)cc3c(O)c(C(=O)Nc4cnccn4)c(=O)n1c23 (stereo not drawn),x,x,x,x,4,x
COc1cc(/C=C/C(=O)NNc2c(F)c(F)cc(F)c2F)ccc1OC(F)F,-4.3*,-3,6,0.64,x,-6
Cc1nc(SCC(=O)N2c3ccccc3Sc3ccccc32)n[nH]1,-0.034,-4,0,0.62,x,-1
CC(C)c1ccccc1NC(=O)Cn1c(-c2ccccc2Cl)nc2ccccc21,x,x,x,0.03,x,x
CCOC(=O)c1c(-c2cccc([N+](=O)[O-])c2)csc1NC(=O)CCCOc1ccccc1OC,-4.8*,x,x,0.26,x,x
CC(=O)C1=C(N2CCCCC2)CCC1=O,-0.58,-1,32*,-0.64,-20,4
COC(=O)c1ccc(C2C(C(=O)Nc3ccc(C)cc3C)=C(C)Nc3ncnn32)cc1 (stereo not drawn),0.21,-4,-2,x,0,-5
Cc1ccc(C(=O)Nc2ccc(Br)c(C(F)(F)F)c2)cc1,-1.8,36*,27,-2.6,x,4
O=C(NCCOc1ccccc1)c1n[nH]c(=O)c2ccccc12,0.47,-7,6,-0.19,-5,-5
Cc1[nH]nc2c1C(c1ccc(F)cc1)C(C#N)=C(N)O2 (stereo not drawn),0.043,1,7,-0.65,-13,5
CSc1nc2nc(-c3ccccc3)cc(=O)n2[nH]1,1.2,0,20,0.07,x,-20
CCOc1ccc(NC(=O)c2cccc3c2C(=O)N(Cc2cccnc2)C3)cc1,0.79,-4,32*,-2.3,20,-5
CCCCCCCCCOC(=O)C[n+]1csc(CCO)c1C,2,14,64*,-0.05,x,9
Cc1cc(C)cc(N2C(=O)CC(n3ccnc3)C2=O)c1 (stereo not drawn),-0.53,5,32*,0.02,-10,3
COC(=O)c1cn(NC(=O)c2cnccn2)c(=O)c2ccccc12,0.33,6,-3,0.15,99*,1
Cc1ccc(CNC(=O)CSc2c3c(nc4ccc(Cl)cc24)CCCC3)o1,-2.4,9,24,-1,x,-9
O=C(NCc1ccco1)C(c1cccs1)N(C(=O)C1COc2ccccc2O1)c1cccc(O)c1 (stereo not drawn),-8.6*,-7,19,-1.8,76*,-8
O=C1Nc2cc(Cl)c(Cl)cc2N(O)N1c1ccc(Cl)c(Cl)c1,-1.6,-2,3,-0.04,x,14
Cc1cc(Nc2ccccc2)n(C(=O)c2ccccc2)n1,x,-2,11,x,x,5
O=C(Nc1nnc(C2CCCC2)s1)C1CCN(S(=O)(=O)c2ccc(Cl)cc2)CC1,-0.083,-1,4,0.47,-12,-5
CSCCC(NC(=O)c1ccccc1)C(=O)N/N=C(\C)c1ccccc1 (stereo not drawn),x,x,x,0.05,x,x
Clc1cc(Cl)c(OCc2nc(-c3ccccn3)no2)cc1Cl,-0.014,3,13,-0.39,-3,-13
CCOCCCNC(=O)Cn1cc2c(n1)CCCCC2,0.43,7,6,x,-22,1
CCOC(=O)C1CCCN(c2c(NCCCN(CC)c3ccccc3)c(=O)c2=O)C1 (stereo not drawn),1.5,2,35*,0.87,3,5
COc1cc2c(O)c3c(c(-c4ccc5c(c4)OCO5)c2cc1OC)C(=O)OC3,-4.2*,-1,7,-2.8,13,-15
SMILES,Cav32 inh,PostGolgi yeast,PostGolgi ctrl,PTK2B oligo ant,tolC growth inh,Ecoli WT expand
CCOC(=O)c1cnc(-n2nc(C)cc2C)nc1NC1CCCCC1,-3,87*,67*,-2.6,100*,12
Clc1ccc(/C=C/c2nc3ccccc3[nH]2)c(Cl)c1,-3.3,24,75*,-1.2,x,6
COc1ccc(Cl)cc1NC(=O)N1CCN(C2CCCCC2)CC1,0.21,19,2,0.21,-5,8
CC(=O)C1=C(C)NC(SCC(=O)c2ccc(C)cc2)=C(C#N)C1c1ccco1 (stereo not drawn),-5*,-3,17,x,25,-7
CCOC(=O)c1oc2ccccc2c1NC(=O)c1cccc(OC)c1OC,-2.1,15,46*,-1.5,55,-5
c1ccc2c(c1)ncn2CCCOc1ccc2c(c1)CCC2,-2.6,-1,34*,0.22,x,10
NC(=O)C1(N2CCCCC2)CCN(C(=O)NC2CCCCC2)CC1,0.25,10,16,-0.12,-12,3
Cc1cc(C)nc(-n2nc(C)cc2Nc2ccccc2)n1,x,5,14,-0.82,76*,2
CC(=O)N1c2c(cc(Br)cc2S(=O)(=O)NCC2COc3ccccc3O2)CC1C (stereo not drawn),-0.13,-6,12,-0.71,11,-7
Cc1cc(C)nc(SCC(=O)NCc2ccco2)n1,x,-12,8,-0.12,-8,-3
CCOC(=O)N1CCC(n2c(SCC(=O)OCc3ccccc3)nc3ccsc3c2=O)CC1,-4*,-7,9,-1.8,x,-7
O=C(Cn1cc(C(F)(F)F)ccc1=O)N1CCN(S(=O)(=O)c2ccc(Cl)cc2)CC1,1.4,-1,4,0.33,-8,8
Cc1cc(C)n(-c2cc(N3CCN(C(=O)c4ccccc4C)CC3)ccc2[N+](=O)[O-])n1,1.4,x,x,-0.9,x,x
CC(=O)OC1(C(F)(F)F)Oc2ccccc2NC1=O (stereo not drawn),-0.033,13,44*,-0.86,-14,0
C=CCSc1nnc(NC(=O)c2nc(SCC)ncc2Cl)s1,-0.011,7,33*,0.2,x,4
Cc1c(C)c2cc(Cl)c(O)c(CN3CCN(C)CC3)c2oc1=O,x,36*,5,0.22,19,2
Clc1cccc(Cl)c1/C=C/c1nc2ccccc2[nH]1,-3.4,8,66*,-2.3,x,-5
COc1cccc(-c2nnc3sc(-c4ccccc4)nn23)c1,-0.00093,x,x,-0.14,18,x
CCCOc1ccc(N2C(=O)CC(N(CCc3ccc(OC)c(OC)c3)C(=S)Nc3ccccc3)C2=O)cc1 (stereo not drawn),x,x,x,-0.35,x,x
BrC(=C\c1ccccc1)/C=N/N1CCN(Cc2ccccc2)CC1,-0.69,3,26,-0.01,x,-1
CCn1c(=O)c(=O)[nH]c2cc(C(=O)N3CCN(c4ccccc4F)CC3)ccc21,-0.27,0,4,-0.54,-3,0
CCOC(=O)c1cc2n(c1/N=C/N(C)C)-c1ccccc1C2=O,-3.9*,-8,22,-0.6,x,-5
O=C(OCC(=O)N1CCN(C(=O)c2ccco2)CC1)c1ccccc1OCc1ccccc1,0.33,-1,-2,1.7,19,-5
Cn1c(Oc2ccccc2NCc2cc(Br)ccc2O)cc(=O)n(C)c1=O,x,-8,28,-3.1*,65*,10
CCn1c(SCC(=O)Nc2nnc(C)s2)nc2c(c1=O)SC(C)C2 (stereo not drawn),-0.01,-7,39*,x,-17,-5
